What is called MIC is the least concentration at which growth counts as inhibited. The term CC50 denotes the concentration at which the toxic effect on the cells reaches its halfway point.

Values after ≈ are worked out from the molar mass of the structure shown.

Data set [1] has as its system Staphylococcus aureus. Kind of data set: Antibacterial activity against methicillin-resistant Staphylococcus aureus NR10193 by CLSI method. It is filed as functional. The method in brief:
(§1)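 Broth microdilution to CLSI. A single colony from Mueller-Hinton agar is grown overnight in cation-supplemented MHB at 37 °C with shaking, 18–24 h. Levofloxacin is the reference. MIC is the lowest concentration with no visible growth, from three independent runs in duplicate.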

The subject of data set [2] is Staphylococcus aureus. Kind of data set: Antibacterial activity against methicillin-resistant Staphylococcus aureus NR10129 by CLSI method. In kind it is functional. The method in brief: as §1
Data set [3] relates to Staphylococcus aureus. Kind of data set: Antibacterial activity against vancomycin-resistant Staphylococcus aureus VRS4 by CLSI method. It is filed as functional. The method in brief: as §1
Data set [4] has as its system Staphylococcus aureus. Kind of data set: Antibacterial activity against methicillin-resistant Staphylococcus aureus NR10194 by CLSI method. It is filed as functional. In a few lines: as §1
The subject of data set [5] is Staphylococcus aureus. Kind of data set: Antibacterial activity against methicillin-resistant Staphylococcus aureus NR10198 by CLSI method. In kind it is functional. In a few lines:
as §1

For data set [6], the system named is Staphylococcus aureus. Kind of data set: Antibacterial activity against methicillin-resistant Staphylococcus aureus NR10186 by CLSI method. In kind it is functional. The method in brief:
as §1

In data set [7] the test system is Staphylococcus aureus. Kind of data set: Antibacterial activity against vancomycin-resistant Staphylococcus aureus VRS1 by CLSI method. It is filed as functional. In a few lines: as §1
The test system of data set [8] is Staphylococcus aureus. Kind of data set: Antibacterial activity against methicillin-sensitive Staphylococcus aureus ATCC 29213 by CLSI method. It is filed as functional. The method in brief: as §1
The subject of data set [9] is Staphylococcus aureus. Kind of data set: Antibacterial activity against methicillin-resistant Staphylococcus aureus NR119 by CLSI method. In kind it is functional. In a few lines: as §1
Data set [10] concerns Staphylococcus aureus. Kind of data set: Antibacterial activity against methicillin-resistant Staphylococcus aureus NR10191 by CLSI method. In kind it is functional. The method in brief: as §1
In data set [11] the test system is Staphylococcus aureus. Kind of data set: Antibacterial activity against methicillin-resistant Staphylococcus aureus NR10192 by CLSI method. It is filed as functional. The method in brief: as §1
Data set [12] has as its system Staphylococcus aureus. Kind of data set: Antibacterial activity against vancomycin-resistant Staphylococcus aureus VRS12 by CLSI method. It is filed as functional. The method in brief:
as §1

Data set [13] has as its system Escherichia coli. Kind of data set: Antibacterial activity against Escherichia coli ATCC 25922 after 16 to 18 hrs in presence of PMBN by CLSI method. In kind it is functional. The method in brief: (§2)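 MIC per CLSI broth microdilution with compound combined with a sub-lethal level of polymyxin B nonapeptide. Inoculum is ~10⁶ CFU/mL in cation-supplemented Mueller-Hinton broth. Incubation is 37 °C for 16–18 h. MIC is read as the absence of visible growth. Three independent runs, each in duplicate.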

For data set [14], the system named is Acinetobacter baumannii. Kind of data set: Antibacterial activity against Acinetobacter baumannii BAA-1605 after 16 to 18 hrs in presence of PMBN by CLSI method. It is filed as functional. In a few lines:
as §2

Data set [15] deals with Escherichia coli. Kind of data set: Antibacterial activity against Escherichia coli ATCC 25922 after 16 to 18 hrs by CLSI method. In kind it is functional. The method in brief: (§3)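 Broth microdilution MIC per CLSI. A single colony from Mueller-Hinton agar is grown overnight in cation-supplemented Mueller-Hinton broth (37 °C, shaking, 18–24 h). Incubation is 37 °C for 16–18 h. MIC is the lowest concentration with no visible growth. Three independent runs, each in duplicate.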

For data set [16], the system named is Acinetobacter baumannii. Kind of data set: Antibacterial activity against Acinetobacter baumannii BAA-1605 after 16 to 18 hrs by CLSI method. It is filed as functional. The method in brief: as §3
For data set [17], the system named is Klebsiella pneumoniae. Kind of data set: Antibacterial activity against Klebsiella pneumoniae ATCC BAA-1705 after 16 to 18 hrs by CLSI method. It is filed as functional. The method in brief: as §3
The subject of data set [18] is Mycobacteroides abscessus. Kind of data set: Antimycobacterial activity against Mycobacterium abscessus by pesto blue-dye based broth microdilution assay. In kind it is functional.
For data set [19], the system named is Mycobacterium tuberculosis. Kind of data set: Antimycobacterial activity against Mycobacterium tuberculosis H37Rv ATCC 27294 after 7 days by pesto blue-dye based broth microdilution assay. Particulars: H37Rv ATCC 27294, 168 h. In kind it is functional. The method in brief: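 Broth microdilution in Middlebrook 7H9 with 10% ADC-Tween-80 (0.2% glycerol, 0.05% Tween-80). Compound is added from 10 mg/mL DMSO stocks as two-fold dilutions, 64–0.5 mg/L. Plates are incubated 7 days at 37 °C and read with PrestoBlue resazurin dye. MIC is the lowest concentration inhibiting visible growth, three replicates in duplicate.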

Data set [20] in a line: Selectivity index, ratio of CC50 for African green monkey Vero cells to MIC for Staphylococcus aureus ATCC 29213. Particulars: read-out: Selectivity Index. In kind it is toxicity. The method in brief:
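Selectivity index is calculated as the Vero CC50 divided by the MIC against S. aureus ATCC 29213. CC50 comes from a 72 h MTT assay at 100–5 mg/L. MIC comes from CLSI broth microdilution at ~10⁶ CFU/mL, 37 °C, 16–18 h.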

Data set [21] has as its system Mycobacteroides chelonae. Kind of data set: Antimycobacterial activity against Mycobacterium chelonae by pesto blue-dye based broth microdilution assay. It is filed as functional.
Data set [22] relates to Mycolicibacterium fortuitum. Kind of data set: Antimycobacterial activity against Mycobacterium fortuitum by pesto blue-dye based broth microdilution assay. In kind it is functional. For orientation: In broth dilution the organism is exposed to a series of concentrations in liquid medium.
For data set [23], the system named is Staphylococcus aureus. Kind of data set: Antibacterial activity against Staphylococcus aureus ATCC 29213 after 16 to 18 hrs by CLSI method. In kind it is functional. In a few lines:
as §3

Data set [24] relates to Pseudomonas aeruginosa. Kind of data set: Antibacterial activity against Pseudomonas aeruginosa ATCC 27853 after 16 to 18 hrs by CLSI method. In kind it is functional. In a few lines: as §3
Data set [25] can be described thus: Cytotoxicity against African green monkey Vero cells after 72 hrs by MTT assay. In kind it is cell-based. Particulars: chlorocebus sabaeus. In a few lines:
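Vero cells are seeded at ~10³ per well and held 24 h at 37 °C, 5% CO₂. Compound at 100–5 mg/L is then added for 72 h. MTT is added at […], and formazan is dissolved in DMSO and read at 540 nm. CC50 is the lowest concentration giving 50% loss of viability. Doxorubicin is the positive control. Triplicate experiments.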
Background: Tetrazolium dyes change colour on reduction, which living cells bring about.

Take `C[C@@H](O)[C@H]1C(=O)N2C(C(=O)O)=C(S[C@@H]3CN[C@H](C(=O)N(C)C)C3)[C@H](C)[C@H]12` [MEROPENEM]: the minimal inhibitory concentration (MIC) is over 64 µg/mL in [1]; 16 µg/mL (≈ 41.7 µM) in data set [2]; over 64 µg/mL in data set [3]; 4 µg/mL (≈ 10.4 µM) in data set [4]; over 64 µg/mL in data set [5]; 16 µg/mL (≈ 41.7 µM) in data set [6]. Moreover, the MIC is over 64 µg/mL in data set [7]; 4 µg/mL (≈ 10.4 µM) in [8]; over 64 µg/mL in [9]; over 64 µg/mL in data set [10]; 64 µg/mL (≈ 167 µM) in [11]; over 64 µg/mL in [12].
In the case of `CO[C@H]1/C=C/O[C@@]2(C)Oc3c(C)c(O)c4c(O)c(c(/C=N/N5CCN(C)CC5)c(O)c4c3C2=O)NC(=O)/C(C)=C\C=C\[C@H](C)[C@H](O)[C@@H](C)[C@@H](O)[C@@H](C)[C@H](OC(C)=O)[C@@H]1C` [RIFAMPIN], the MIC in data set [13] came to 0.125 µg/mL; in data set [14], 0.25 µg/mL; in [15], 4 µg/mL (≈ 4.86 µM); in data set [16] it was 4 µg/mL (≈ 4.86 µM).
For the compound `Cc1cccc(-n2cc(COc3cccc(-n4c(/C=C/c5ccc(C#N)cc5)nc5ccccc5c4=O)c3)nn2)c1`, the minimum inhibitory concentration (MIC) in [17], in data set [18], in [19], in data set [21], in [15] and in [16] was over 64 µg/mL each time. The MIC in data set [22] was over 64 µg/mL; in data set [23] it was 0.5 µg/mL (≈ 0.932 µM); in [24], over 64 µg/mL. Besides, in [20], the selectivity ratio is 40. In data set [25], half-maximal cytotoxicity (CC50 at 72 h) was put at 20 µg/mL (≈ 37.3 µM).
With `C[C@H]1COc2c(N3CCN(C)CC3)c(F)cc3c(=O)c(C(=O)O)cn1c23.C[C@H]1COc2c(N3CCN(C)CC3)c(F)cc3c(=O)c(C(=O)O)cn1c23.O` [LEVOFLOXACIN], the minimum inhibitory concentration (MIC) in data set [1] was 32 µg/mL; in [17] it was 64 µg/mL; in data set [2] it was 0.5 µg/mL; in data set [3], over 64 µg/mL; in [4] it was 0.5 µg/mL; in [5], 32 µg/mL. Also, the minimum inhibitory concentration (MIC) in [6] was found to be 8 µg/mL; in [7], 32 µg/mL; in data set [8], 0.5 µg/mL; in [9], 16 µg/mL; in data set [10], 32 µg/mL; in data set [23], 0.125 µg/mL. Also, the results for the minimal inhibitory concentration (MIC) in data set [11], in data set [24] and in data set [12] were 8 µg/mL, 0.5 µg/mL and 32 µg/mL, respectively.
With `N#Cc1ccc(/C=C/c2nc3ccccc3c(=O)n2-c2cccc(OCc3cn(-c4cccc(Cl)c4)nn3)c2)cc1`, the minimum inhibitory concentration (MIC) was 1 µg/mL (≈ 1.8 µM) in data set [1]; over 64 µg/mL in data set [17]; over 64 µg/mL in data set [18]; over 64 µg/mL in data set [19]; over 64 µg/mL in data set [21]; over 64 µg/mL in data set [13]. The minimum inhibitory concentration (MIC) in data set [2] is 0.5 µg/mL (≈ 0.898 µM); in data set [14], over 64 µg/mL; in data set [15], over 64 µg/mL; in data set [16], over 64 µg/mL; in [22], over 64 µg/mL; in data set [3], 0.5 µg/mL (≈ 0.898 µM). The MIC amounted to 0.5 µg/mL (≈ 0.898 µM) in [4]; 0.5 µg/mL (≈ 0.898 µM) in data set [5]; 0.5 µg/mL (≈ 0.898 µM) in [6]; 32 µg/mL (≈ 57.4 µM) in [7]; 0.5 µg/mL (≈ 0.898 µM) in data set [8]; 0.5 µg/mL (≈ 0.898 µM) in [9]. For the same compound, the MIC in data set [10] was 1 µg/mL (≈ 1.8 µM); in data set [23] it was 0.5 µg/mL (≈ 0.898 µM); in data set [11] it was 0.5 µg/mL (≈ 0.898 µM); in [24], over 64 µg/mL; in data set [12] it was 2 µg/mL (≈ 3.59 µM). Besides, the selectivity ratio in data set [20] came to 80. Further, half-maximal cytotoxicity in [25] (CC50 at 72 h) was put at 40 µg/mL (≈ 71.8 µM).
As for `N#Cc1ccc(/C=C/c2nc3ccccc3c(=O)n2-c2cccc(OCc3cn(Cc4ccccc4)nn3)c2)cc1`, the minimal inhibitory concentration (MIC) was 2 µg/mL (≈ 3.73 µM) in [1]; over 64 µg/mL in data set [17]; over 64 µg/mL in data set [18]; over 64 µg/mL in [19]; over 64 µg/mL in data set [21]; over 64 µg/mL in [13]. Moreover, the minimal inhibitory concentration (MIC) in [2] was 2 µg/mL (≈ 3.73 µM); in data set [14] it was over 64 µg/mL; in [15], over 64 µg/mL; in data set [16] it was over 64 µg/mL; in data set [22], over 64 µg/mL; in data set [3] it was 2 µg/mL (≈ 3.73 µM). The MIC amounted to 1 µg/mL (≈ 1.86 µM) in [4]; 2 µg/mL (≈ 3.73 µM) in [5]; 2 µg/mL (≈ 3.73 µM) in data set [6]; 32 µg/mL (≈ 59.6 µM) in [7]; 1 µg/mL (≈ 1.86 µM) in data set [8]; 2 µg/mL (≈ 3.73 µM) in data set [9]. The MIC in data set [10] was 1 µg/mL (≈ 1.86 µM); in [23], 0.5 µg/mL (≈ 0.932 µM); in data set [11], 1 µg/mL (≈ 1.86 µM); in data set [24], over 64 µg/mL; in data set [12], 2 µg/mL (≈ 3.73 µM). In addition, the selectivity ratio in data set [20] stood at 40. The compound further showed a half-maximal cytotoxic concentration (CC50) at 72 h in data set [25] of 20 µg/mL (≈ 37.3 µM).
